Our source for the Response values is ChEMBL document CHEMBL1133137, “Synthesis and biological effects of a new series of 2-amino-3-benzoylthiophenes as allosteric enhancers of A1-adenosine receptor” (Bioorg Med Chem Lett, 2000).

SMILES strings stand for the structures.

Format in all cases: functional, cell-based
Assay [1] deals with T1, Adenosine receptor A1 (Homo sapiens) (UniProt P30542).
T1 sequence (whole entry): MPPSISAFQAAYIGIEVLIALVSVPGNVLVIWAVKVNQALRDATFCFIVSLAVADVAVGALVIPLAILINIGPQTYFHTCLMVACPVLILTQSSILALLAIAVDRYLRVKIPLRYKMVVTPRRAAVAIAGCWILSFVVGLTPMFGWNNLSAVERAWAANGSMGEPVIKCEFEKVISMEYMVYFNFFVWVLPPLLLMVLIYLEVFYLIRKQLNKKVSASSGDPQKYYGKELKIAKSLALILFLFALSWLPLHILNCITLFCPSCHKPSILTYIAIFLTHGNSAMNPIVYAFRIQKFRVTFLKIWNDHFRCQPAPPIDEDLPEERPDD
Kind of assay: Percentage of response to 10 uM of PD-81723 on CHO cells expressing the cloned human A1-adenosine receptor at 1 uM concentration. Summed up:
(§1)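 CHO cells stably expressing recombinant human A1 receptors (~8000 fmol/mg protein), thawed from low-passage frozen stocks, grown to confluence over 48–72 h in Ham's F-12 with 10% FBS and G-418. Test compound incubated 6 min at 36 °C with 0.05–0.1 nM CPA. Reaction stopped with HCl (final 50 mM). cAMP in acid extracts measured by radioimmunoassay. Reduction normalized to the response to 10 μM PD 81,723.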

Assay [2] concerns the target T1, Adenosine receptor A1 (Homo sapiens). Briefly: Percentage of response to 10 uM of PD-81723 on CHO cells expressing the cloned human A1-adenosine receptor at 0.1 uM concentration. The method, boiled down: as §1
The target is the same in assay [3]. Briefly: Percentage of response to 10 uM of PD-81723 on CHO cells expressing the cloned human A1-adenosine receptor at 10 uM concentration. The method, boiled down: as §1
Assay [4] has the same target. Briefly: Percentage of response to 10 uM of PD-81723 on CHO cells expressing the cloned human A1-adenosine receptor at 0.1 uM. The method, boiled down:
as §1

Assay [5] shares this target. Briefly: Percent response to 10 uM PD-81723 on CHO cells expressing human A1-adenosine receptor at 0.1 uM; An increase of cAmp content of cells. The method, boiled down: as §1
Assay [6] has the same target. Briefly: Percentage of response to 10 uM of PD-81723 on CHO cells expressing the cloned human A1-adenosine receptor at 10 uM; An increase of cAmp content of cells. Summed up:
as §1

The target is the same in assay [7]. Briefly: Percentage of response to 10 uM of PD-81723 on CHO cells expressing the cloned human A1-adenosine receptor at 1 uM; An increase of cAmp content of cells. The method, boiled down: as §1
Assay [8] shares this target. Kind of assay: The compound was tested for its percentage of response to 10 uM of PD-81723 on CHO cells expressing the cloned human A1-adenosine receptor at 10 uM concentration; change of less than 5% of allosteric enhancement. Summed up: as §1
For assay [9] the target is unchanged. Kind of assay: The compound was tested for its percentage of response to 10 uM of PD-81723 on CHO cells expressing the cloned human A1-adenosine receptor at 1 uM; change of less than 5% of allosteric enhancement. Summed up: as §1
For assay [10] the target is unchanged. Briefly: The compound was tested for its percentage of response to 10 uM of PD-81723 on CHO cells expressing the cloned human A1-adenosine receptor at 0.1 uM; An increase of cAmp content of cells. Summed up: as §1
Assay [11] shares this target. Briefly: The compound was tested for its percentage of response to 10 uM of PD-81723 on CHO cells expressing the cloned human A1-adenosine receptor at 10 uM; An increase of cAmp content of cells. Summed up:
as §1

Assay [12] shares this target. Kind of assay: The compound was tested for its percentage of response to 10 uM of PD-81723 on CHO cells expressing the cloned human A1-adenosine receptor at 1 uM concentration; change of less than 5% of allosteric enhancement. The method, boiled down:
as §1

For assay [13] the target is unchanged. Briefly: The compound was tested for its percentage of response to 10 uM of PD-81723 on CHO cells expressing the cloned human A1-adenosine receptor at 0.1 uM concentration; An increase of cAmp content of cells. The method, boiled down:
as §1

The target is the same in assay [14]. Briefly: The compound was tested for its percentage of response to 10 uM of PD-81723 on CHO cells expressing the cloned human A1-adenosine receptor at 10 uM; change of less than 5% of allosteric enhancement. Summed up: as §1
The target is the same in assay [15]. Briefly: The compound was tested for its percentage of response to 10 uM of PD-81723 on CHO cells expressing the cloned human A1-adenosine receptor at 10 uM concentration; An increase of cAmp content of cells. Summed up:
as §1

As for `Nc1sccc1C(=O)c1ccc(Cl)cc1`, the values for the Response in [1], in [2] and in assay [3] were 8%, 7% and 25%, respectively.
Consider `Nc1sc2c(c1C(=O)c1ccccc1)CCNC2`, for which the Response in assay [4] was below 5%; in [1], 9%; in assay [3], 12%.
For `Nc1sccc1C(=O)c1ccccc1`, the Response in assay [1] is 26%; in assay [2] it was 51%; in assay [3], 28%.
In the case of `Nc1sc2c(c1C(=O)c1ccc(F)cc1)CCC2`, the values for the Response in assay [4], in assay [1] and in [3] were below 5%, 43% and 65%, respectively.
Turning to `Cc1sc(N)c(C(=O)c2ccc(Cl)cc2)c1C`, the Response was 52% in [1], 30% in assay [2] and 92% in assay [3].
For the compound `Cc1ccc(S(=O)(=O)N2CCc3c(sc(N)c3C(=O)c3ccccc3)C2)cc1`, the Response result in assay [5], in assay [6] and in [7] was “Increased cAMP” in each case.
Take `COc1ccc(C(=O)c2c(N)sc3c2CCC3)cc1`: the Response is below 5% in assay [4], 43% in [1] and 42% in assay [3].
Consider `Nc1sc2c(c1C(=O)c1ccc(Cl)cc1)CCN(Cc1ccccc1)C2`, for which the Response in assay [4] was below 5%; in assay [6], “Increased cAMP”; in [7] it was “Increased cAMP”.
For `Nc1sc2c(c1C(=O)c1ccc(-c3ccccc3)cc1)CCN(C(=O)OCc1ccccc1)C2`, the Response in [1] was 6%; in assay [8] it was below 5%; in [2], 14%.
As to `Nc1sc2c(c1C(=O)c1ccc(Cl)cc1)CCC2`, the Response was below 5% in [8], “Increased cAMP” in [5] and below 5% in assay [9].
On to `CCOC(=O)CN1CCc2c(sc(N)c2C(=O)c2ccccc2)C1`, for which the Response entry in assay [5], in assay [6] and in [7] was “Increased cAMP” each time.
Turning to `Nc1sc2c(c1C(=O)c1ccc(Cl)cc1)CCNC2`, the Response in [1] came to 12%; in assay [2] it was 15%; in assay [3], 9%.
On the same counts, the results for `Nc1sc2c(c1C(=O)c1ccc(Cl)cc1)CCN(CCCc1ccccc1)C2` are 15%, 8% and 31%.
On to `Cc1sc(N)c(C(=O)c2cccc(C(F)(F)F)c2)c1C`, for which the Response was determined as 40% in assay [1], 13% in assay [2] and 100% in assay [3].
On the same counts, the results for `Nc1sc2c(c1C(=O)c1ccc(Br)cc1)CCC2` are 53%, 31% and 72%.
Consider `Nc1sc2c(c1C(=O)c1ccccc1)CCN(CCc1ccc([N+](=O)[O-])cc1)C2`, for which the Response in assay [1] was 13%; in [5], “Increased cAMP”; in [3] it was 31%.
For `Nc1sc2c(c1C(=O)c1cccc(C(F)(F)F)c1)CCN(CCCc1ccccc1)C2`, the Response was below 5% in [4], 7% in assay [1] and 22% in assay [3].
With `Nc1sc2c(c1C(=O)c1ccc(Br)cc1)CCN(C(=O)OCc1ccccc1)C2`, the Response result in assay [10], in assay [11] and in assay [7] was “Increased cAMP” in each case.
Consider `Nc1sc2c(c1C(=O)c1ccc(-c3ccccc3)cc1)CCCC2`, for which the Response in assay [1] stood at 79%; in assay [2] it was 14%; in [3] it was 68%.
As to `Nc1sc2c(c1C(=O)c1ccc(I)cc1)CCNC2`, the Response in assay [4], in [8] and in assay [12] was below 5% each time.
`Nc1sc2c(c1C(=O)c1ccccc1)SCC2`: the Response result in [13] is “Increased cAMP”; in assay [12] it was below 5%; in assay [3] it was 68%.
As to `Nc1sc2c(c1C(=O)c1ccccc1)CCCC2`, the Response amounted to 48% in [1], 16% in assay [2] and 77% in assay [3].
On the same counts, the results for `Nc1sc2c(c1C(=O)c1ccc(Cl)cc1)CCCCC2` are 42%, 25% and 72%.
`Nc1sc2c(c1C(=O)c1ccccc1)CCCCC2`: the Response result is “Increased cAMP” in assay [13], 29% in assay [1] and 54% in assay [3].
Take `Nc1sc2c(c1C(=O)c1ccc(I)cc1)CCN(C(=O)OCc1ccccc1)C2`: the Response in assay [4], in [8] and in assay [12] was below 5% in each case.
As for `COc1ccc(C(=O)c2c(N)sc3c2CCCC3)cc1`, the values for the Response in assay [4], in assay [1] and in [3] were below 5%, 44% and 71%, respectively.
For the compound `Nc1sc2c(c1C(=O)c1ccc(Br)cc1)CCCC2`, the Response in [1] is 67%; in [2], 50%; in assay [3], 67%.
As to `Nc1sc2c(c1C(=O)c1cccc(C(F)(F)F)c1)CCN(Cc1ccccc1)C2`, the Response in assay [1] was 41%; in assay [2] it was 18%; in [3], 85%.
For `Nc1sc2c(c1C(=O)c1ccc(-c3ccccc3)cc1)CCNC2`, the Response in [4] is below 5%; in [12], below 5%; in assay [6] it was “Increased cAMP”.
As for `Nc1sc2c(c1C(=O)c1ccc(F)cc1)CCCC2`, the Response is below 5% in assay [4], 43% in assay [1] and 83% in assay [3].
On the same counts, the results for `COc1ccc(C(=O)c2c(N)sc3c2CCCCC3)cc1` are below 5%, 54% and 36%.
In the case of `Nc1sc2c(c1C(=O)c1ccccc1)CCN(C(=O)OCc1ccccc1)C2`, the Response entry in assay [5], in [6] and in assay [7] was “Increased cAMP” in each case.
Turning to `Nc1sc2c(c1C(=O)c1ccc(Cl)cc1)CCCC2`, the Response is 58% in assay [1], 57% in assay [2] and 86% in assay [3].
With `Nc1sc2c(c1C(=O)c1ccc(Cl)cc1)CCN(CCc1ccccc1)C2`, the Response was 32% in assay [1], 58% in [2] and “Increased cAMP” in assay [6].
On to `Nc1sc2c(c1C(=O)c1ccc(I)cc1)CCC2`, for which the Response entry in assay [5] was “Increased cAMP”; in assay [7], “Increased cAMP”; in [14], below 5%.
For the compound `Nc1sc2c(c1C(=O)c1ccc(F)cc1)CCN(C(=O)OCc1ccccc1)C2`, the results for the Response in assay [4], in assay [6] and in [7] were below 5%, “Increased cAMP” and “Increased cAMP”, respectively.
Regarding `Nc1sc2c(c1C(=O)c1ccccc1)CCC2`, the Response in assay [1] stood at 29%; in [2], 35%; in [3], 82%.
Take `Nc1sc2c(c1C(=O)c1cccc(C(F)(F)F)c1)CCN(CCc1ccccc1)C2`: the Response entry in assay [15] was “Increased cAMP”; in assay [4], below 5%; in assay [12], below 5%.
Turning to `Nc1sc2c(c1C(=O)c1ccc(F)cc1)CCCCC2`, the Response in assay [1] was 36%; in assay [2], 26%; in assay [3], 61%.
On the same counts, the results for `Nc1sc2c(c1C(=O)c1ccc(Cl)cc1)CCCCCC2` are 39%, 24% and 68%.
`CCOC(=O)CN1CCc2c(sc(N)c2C(=O)c2ccc(Cl)cc2)C1`: the figures for the Response in assay [2], in assay [6] and in assay [7] were 10%, “Increased cAMP” and “Increased cAMP”, respectively.
